{"data": "Measurements gathered from unrelated publications", "target": "Phosphatidylinositol 5-phosphate 4-kinase type-2 beta (PIP4K2B, Homo sapiens, UniProt P78356)", "One construct used (P78356 1-416)": "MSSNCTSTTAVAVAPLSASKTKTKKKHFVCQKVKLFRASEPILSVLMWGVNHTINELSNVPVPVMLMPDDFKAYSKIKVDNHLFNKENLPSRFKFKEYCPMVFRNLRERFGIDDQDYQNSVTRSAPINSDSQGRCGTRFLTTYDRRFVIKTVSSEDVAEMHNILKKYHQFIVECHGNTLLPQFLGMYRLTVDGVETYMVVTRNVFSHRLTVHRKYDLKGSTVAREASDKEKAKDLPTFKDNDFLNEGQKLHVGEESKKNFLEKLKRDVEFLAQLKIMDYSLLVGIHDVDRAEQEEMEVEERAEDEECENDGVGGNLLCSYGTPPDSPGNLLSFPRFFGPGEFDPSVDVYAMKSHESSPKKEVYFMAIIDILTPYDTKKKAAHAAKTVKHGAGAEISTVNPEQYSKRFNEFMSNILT"}
{"Compound": "COc1ncc2cc3ccccc3nc2c1C#N", "assay": "cell-free assay, competition with immobilised ligand", "setting": "5 µM", "remaining binding": "100%"}
{"Compound": "O=C(c1ccc(Nc2ncc(Cl)c(-c3cc4ccccc4s3)n2)cc1)N1CCC(N2CCCC2)CC1", "assay": "binding, competition with immobilised ligand", "setting": "1 µM", "remaining binding": "7.1%"}
{"Compound": "N[C@@H]1CCN(c2nccc(-c3cnn4ncccc34)n2)C1", "assay": "binding", "setting": "1 µM", "remaining binding": "100%"}
{"Compound": "Cc1c(NC(=O)c2cc(C(N)=O)nc3cc(F)ccc23)c(C(F)(F)F)nn1Cc1ccc(C#N)cc1", "assay": "cell-free assay, competition with immobilised ligand", "setting": "1 µM", "remaining binding": "88%"}
{"Compound": "CC1CCCN1c1nccc(-c2cnn3ncccc23)n1 (stereo not drawn)", "assay": "binding", "setting": "1 µM", "remaining binding": "100%"}
{"Compound": "FC(F)(F)Oc1cccc(-c2cnc3ccc(-c4ccncc4)nn23)c1", "assay": "cell-free assay, competition with immobilised ligand", "setting": "5 µM", "remaining binding": "100%"}
{"Compound": "COc1ccnn2ncc(-c3ccnc(N(C)C)n3)c12", "assay": "binding", "setting": "1 µM", "remaining binding": "100%"}
{"Compound": "Nc1ncc2c(n1)-c1c([nH]c3ccc(C#CC4CC4)cc13)CCCC2", "assay": "binding, competition with immobilised ligand", "setting": "1 µM", "remaining binding": "86%"}
{"Compound": "Cn1nc(C(F)(F)F)cc1-c1cnc(N2CCc3cc(S(=O)(=O)Nc4c(F)cc(Cl)cc4F)cc(N4CCCC4=O)c32)nc1", "assay": "cell-free assay, competition with immobilised ligand", "setting": "1 µM", "remaining binding": "100%"}
{"Compound": "CNC(=O)[C@@H]1CC[C@@H](n2c(-c3ccc4cnccc4c3)nc3ccc(C(=O)NCc4cccc(C(N)=O)c4)cc32)C1", "assay": "binding, competition with immobilised ligand", "setting": "1 µM", "remaining binding": "99%"}
{"Compound": "CNCc1ccccc1-c1csc([C@H](C)Nc2nc(C)nc3cc(OC)c(OC)cc23)c1", "assay": "cell-free assay, competition with immobilised ligand", "setting": "1 µM", "remaining binding": "100%"}
{"Compound": "CN(c1nccc(-c2cnn3ncccc23)n1)C1CC1", "assay": "binding", "setting": "1 µM", "remaining binding": "65%"}
{"Compound": "O=C(Nc1c[nH]nc1C(=O)NC1CCNCC1)c1cc(F)cc(F)c1", "assay": "binding, competition with immobilised ligand", "setting": "1 µM", "remaining binding": "88%"}
{"Compound": "F[C@@H]1CCN(c2nccc(-c3cnn4ncccc34)n2)C1", "assay": "binding", "setting": "1 µM", "remaining binding": "79%"}
{"Compound": "C[C@H](c1ccnc(Nc2nc3ccc(-c4cc(N(C)C)ncn4)cc3[nH]2)c1)N1CCN(C(=O)CC(F)(F)F)CC1", "assay": "cell-free assay, competition with immobilised ligand", "setting": "0.1 µM", "remaining binding": "75%"}
{"Compound": "CCN1CCN(Cc2ccc(C(=O)Nc3ccc(C)c(Oc4ccc5c(c4)CC(=O)N5)c3)cc2C(F)(F)F)CC1", "assay": "binding, competition with immobilised ligand", "setting": "1 µM", "remaining binding": "100%"}
{"Compound": "Cc1cnc(Nc2ccc(C(=O)N3CCC(N4CCCC4)CC3)cc2)nc1-c1cc2ccccc2s1", "assay": "binding, competition with immobilised ligand", "setting": "1 µM", "remaining binding": "8.8%"}
{"Compound": "Cc1cnn2ncc(-c3ccnc(N(C)C)n3)c2c1", "assay": "binding", "setting": "1 µM", "remaining binding": "47%"}
{"Compound": "Cc1c(NC(=O)c2cc(C(N)=O)nc3cc(F)ccc23)c(C(F)(F)F)nn1Cc1ccc(C(C)(C)C)cc1", "assay": "cell-free assay, competition with immobilised ligand", "setting": "1 µM", "remaining binding": "91%"}
{"Compound": "Cc1nc(NC(=O)N2CCC[C@H]2C(N)=O)sc1-c1ccnc(C(C)(C)C(F)(F)F)c1", "assay": "binding, competition with immobilised ligand", "setting": "10 µM", "remaining binding": "100%"}
{"Compound": "C[C@@]1(Cc2ccc(C#N)cc2)C(=O)N(c2cc(Cl)cc(Cl)c2)c2ncc(C(=O)NC3(c4nc(C5CCC5)no4)CC3)n21", "assay": "cell-free assay, competition with immobilised ligand", "setting": "1 µM", "remaining binding": "97%"}
{"Compound": "O=C(NCCCN1CCOCC1)c1ccc(Nc2ncc(Cl)c(-c3ccc(Cl)s3)n2)cc1", "assay": "binding, competition with immobilised ligand", "setting": "1 µM", "remaining binding": "4.2%"}
{"Compound": "Cc1nc(N2CC[C@@H](O)C2)ncc1-c1cc(C(F)(F)F)cc2[nH]ncc12", "assay": "cell-free assay, competition with immobilised ligand", "setting": "1 µM", "remaining binding": "100%"}
{"Compound": "CN(C)c1ncc(F)c(-c2cnn3ncccc23)n1", "assay": "binding", "setting": "1 µM", "remaining binding": "100%"}
